33 molecules from ChEMBL document CHEMBL1142972, “Novel N-substituted indol-3-ylglyoxylamides probing the LDi and L1/L2 lipophilic regions of the benzodiazepine receptor site in search for subtype-selective ligands” (J Med Chem, 2007) can be followed below.

Calls of active or inactive are those of the source. No cut-off for these calls is given here.

The target in test [1] is GABA A receptor alpha-2/beta-2/gamma-2 (Rattus norvegicus, UniProt P18508+P23576+P63138). As to the kind of experiment: Displacement of [3H]flumazenil from rat GABAA alpha-2-beta-2-gamma-2 expressed in HEK293 cells. In kind it is cell-based. An outline of the steps: (§1)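 Crude membranes from HEK293 cells stably expressing rat GABAA subtypes, cells grown in DMEM/F-12 with 10% FBS at 37 °C, 5% CO2. Homogenized in 10 mM potassium phosphate pH 7.4, spun at 48 000g for 30 min at 4 °C, washed twice, resuspended with 100 mM KCl. [3H]flumazenil displacement; Ki as mean ± SEM of three determinations in triplicate.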
Chain of GABA A receptor alpha-2/beta-2/gamma-2 (P18508 whole entry): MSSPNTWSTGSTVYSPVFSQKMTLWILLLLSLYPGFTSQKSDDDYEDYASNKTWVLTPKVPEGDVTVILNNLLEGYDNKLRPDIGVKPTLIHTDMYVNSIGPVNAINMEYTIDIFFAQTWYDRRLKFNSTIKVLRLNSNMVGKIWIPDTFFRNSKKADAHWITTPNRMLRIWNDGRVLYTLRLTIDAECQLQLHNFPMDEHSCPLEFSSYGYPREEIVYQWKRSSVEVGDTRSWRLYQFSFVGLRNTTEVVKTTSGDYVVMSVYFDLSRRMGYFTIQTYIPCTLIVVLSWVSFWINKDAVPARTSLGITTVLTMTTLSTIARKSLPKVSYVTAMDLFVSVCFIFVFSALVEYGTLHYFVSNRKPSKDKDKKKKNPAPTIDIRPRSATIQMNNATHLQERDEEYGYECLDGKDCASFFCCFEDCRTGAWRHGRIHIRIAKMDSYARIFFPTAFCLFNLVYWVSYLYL
Chain of GABA A receptor alpha-2/beta-2/gamma-2 (P23576 whole entry): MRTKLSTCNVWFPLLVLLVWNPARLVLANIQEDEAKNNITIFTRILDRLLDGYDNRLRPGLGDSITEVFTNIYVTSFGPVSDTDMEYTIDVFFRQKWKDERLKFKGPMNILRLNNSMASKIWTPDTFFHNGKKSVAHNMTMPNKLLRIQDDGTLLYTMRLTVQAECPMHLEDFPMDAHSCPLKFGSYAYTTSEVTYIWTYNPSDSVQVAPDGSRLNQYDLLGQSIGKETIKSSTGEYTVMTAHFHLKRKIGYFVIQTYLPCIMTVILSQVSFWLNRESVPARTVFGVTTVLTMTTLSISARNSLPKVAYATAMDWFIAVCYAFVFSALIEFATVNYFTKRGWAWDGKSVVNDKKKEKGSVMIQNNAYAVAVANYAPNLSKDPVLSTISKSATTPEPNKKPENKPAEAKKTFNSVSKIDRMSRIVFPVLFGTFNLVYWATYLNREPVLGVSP
Chain of GABA A receptor alpha-2/beta-2/gamma-2 (P63138 whole entry): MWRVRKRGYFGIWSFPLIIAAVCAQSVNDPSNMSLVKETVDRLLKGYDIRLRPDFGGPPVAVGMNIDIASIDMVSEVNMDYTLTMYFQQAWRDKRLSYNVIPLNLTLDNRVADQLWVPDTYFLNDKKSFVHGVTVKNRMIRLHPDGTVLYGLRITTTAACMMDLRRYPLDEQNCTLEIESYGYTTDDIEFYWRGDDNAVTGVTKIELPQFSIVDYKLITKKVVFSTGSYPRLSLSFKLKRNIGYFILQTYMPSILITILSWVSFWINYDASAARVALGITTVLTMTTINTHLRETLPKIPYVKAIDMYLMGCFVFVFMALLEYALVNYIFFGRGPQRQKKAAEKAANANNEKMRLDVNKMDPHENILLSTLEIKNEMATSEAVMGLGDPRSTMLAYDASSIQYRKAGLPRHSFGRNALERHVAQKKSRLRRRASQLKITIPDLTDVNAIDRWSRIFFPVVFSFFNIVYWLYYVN

Test [2] can be described thus: Displacement of [3H]flumazenil from benzodiazepine receptor in bovine brain membranes. In kind it is cell membranes, Bos taurus.
For test [3], the target named is GABA-A receptor; alpha-1/beta-2/gamma-2 (Rattus norvegicus, UniProt P18508+P62813+P63138). As to the kind of experiment: Displacement of [3H]flumazenil from rat GABAA alpha-1-beta-2-gamma-2 expressed in HEK293 cells. In kind it is cell-based. Summed up: as §1
Chain of GABA-A receptor; alpha-1/beta-2/gamma-2 (P18508 whole entry): as the sequence (P18508 whole entry) above
Chain of GABA-A receptor; alpha-1/beta-2/gamma-2 (P62813 whole entry): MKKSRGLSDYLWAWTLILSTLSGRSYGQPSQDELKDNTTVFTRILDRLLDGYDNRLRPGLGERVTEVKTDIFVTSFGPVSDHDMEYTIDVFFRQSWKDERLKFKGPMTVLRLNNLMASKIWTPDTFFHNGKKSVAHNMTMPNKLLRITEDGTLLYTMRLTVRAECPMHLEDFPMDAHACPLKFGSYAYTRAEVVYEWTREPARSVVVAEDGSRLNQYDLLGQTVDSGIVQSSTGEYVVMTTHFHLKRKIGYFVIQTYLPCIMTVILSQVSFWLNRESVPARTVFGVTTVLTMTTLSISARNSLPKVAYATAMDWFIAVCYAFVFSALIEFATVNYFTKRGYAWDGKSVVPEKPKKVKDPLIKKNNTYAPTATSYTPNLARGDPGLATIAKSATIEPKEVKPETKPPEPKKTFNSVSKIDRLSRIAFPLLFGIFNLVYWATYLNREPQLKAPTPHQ
Chain of GABA-A receptor; alpha-1/beta-2/gamma-2 (P63138 whole entry): as the sequence (P63138 whole entry) above
Test [4] concerns the target GABA A receptor alpha-5/beta-3/gamma-2 (Rattus norvegicus, UniProt P18508+P19969+P63079). As to the kind of experiment: Displacement of [3H]flumazenil from rat GABAA alpha-5-beta-3-gamma-2 expressed in HEK293 cells. In kind it is cell-based. An outline of the steps:
as §1

The species named for the next test is Bos taurus. As to the kind of experiment: Displacement of [3H]flumazenil from benzodiazepine receptor in bovine brain membranes at 10 uM. In kind it is cell membranes. Summed up:
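Bovine cerebral cortex membranes, freeze-thawed once and washed in 50 mM Tris-citrate pH 7.4, used for competition against [3H]flumazenil. Test compound at a fixed 10 µM; read-out is % inhibition of specific binding, as mean of three determinations run in triplicate.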

Test [5] has as its target GABA-A receptor; alpha-1/beta-2/gamma-2 (Rattus norvegicus) (UniProt P18508+P62813+P63138). As to the kind of experiment: Agonist activity at rat GABAA alpha-1-beta-2-gamma-2 expressed in HEK293 cells assessed as chloride influx. In kind it is functional, cell-based.
Test [6] concerns the target GABA A receptor alpha-2/beta-2/gamma-2 (Rattus norvegicus) (UniProt P18508+P23576+P63138). As to the kind of experiment: Displacement of [3H]flumazenil from rat GABAA alpha-2-beta-2-gamma-2 expressed in HEK293 cells at 10 uM. It counts as cell-based. Summed up: (§2)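 [3H]flumazenil competition in membranes of HEK293 cells stably expressing rat GABAA subtypes, prepared in 10 mM potassium phosphate pH 7.4 (48 000g, 4 °C, two washes, final buffer with 100 mM KCl). Single test concentration of 10 µM; % inhibition of specific binding, mean ± SEM of three determinations in triplicate.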

Test [7] deals with GABA A receptor alpha-5/beta-3/gamma-2 (Rattus norvegicus) (UniProt P18508+P19969+P63079). As to the kind of experiment: Displacement of [3H]flumazenil from rat GABAA alpha-5-beta-3-gamma-2 expressed in HEK293 cells at 10 uM. In kind it is cell-based. Summed up: as §2
The subject of the next test is Mus musculus. As to the kind of experiment: Decrease in spontaneous motor activity in Balb/C mouse at 10 mg/kg, ip. It counts as functional, organism-based. Details: dose 10 mg/kg.

Chain of GABA A receptor alpha-5/beta-3/gamma-2 (P18508 whole entry): as the sequence (P18508 whole entry) above
Chain of GABA A receptor alpha-5/beta-3/gamma-2 (P19969 whole entry): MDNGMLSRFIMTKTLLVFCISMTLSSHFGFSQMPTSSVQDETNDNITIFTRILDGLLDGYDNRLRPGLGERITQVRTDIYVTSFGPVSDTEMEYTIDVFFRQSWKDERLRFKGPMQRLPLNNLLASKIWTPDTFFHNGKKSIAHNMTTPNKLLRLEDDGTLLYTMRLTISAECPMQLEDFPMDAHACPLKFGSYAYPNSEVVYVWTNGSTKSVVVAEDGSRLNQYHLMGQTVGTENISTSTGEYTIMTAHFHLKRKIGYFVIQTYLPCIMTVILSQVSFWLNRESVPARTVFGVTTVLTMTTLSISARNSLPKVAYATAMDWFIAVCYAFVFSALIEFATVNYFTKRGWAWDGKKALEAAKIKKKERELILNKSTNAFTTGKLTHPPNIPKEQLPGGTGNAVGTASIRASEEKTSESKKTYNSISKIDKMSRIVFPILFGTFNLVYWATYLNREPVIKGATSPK
Chain of GABA A receptor alpha-5/beta-3/gamma-2 (P63079 whole entry): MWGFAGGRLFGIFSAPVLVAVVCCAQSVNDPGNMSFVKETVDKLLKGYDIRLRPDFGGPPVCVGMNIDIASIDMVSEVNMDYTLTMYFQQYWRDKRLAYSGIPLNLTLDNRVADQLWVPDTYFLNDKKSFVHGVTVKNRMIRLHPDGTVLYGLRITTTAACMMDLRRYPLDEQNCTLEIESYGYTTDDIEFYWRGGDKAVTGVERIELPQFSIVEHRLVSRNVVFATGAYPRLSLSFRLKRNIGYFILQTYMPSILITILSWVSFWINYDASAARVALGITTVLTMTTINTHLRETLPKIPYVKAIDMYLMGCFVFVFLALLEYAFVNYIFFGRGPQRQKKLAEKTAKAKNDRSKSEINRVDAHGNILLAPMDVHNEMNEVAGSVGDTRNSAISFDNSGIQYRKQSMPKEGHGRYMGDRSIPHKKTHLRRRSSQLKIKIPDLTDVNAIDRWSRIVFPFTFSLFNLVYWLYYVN

For the molecule `CCCCNC(=O)C(=O)c1c[nH]c2ccc([N+](=O)[O-])cc12`, the inhibition constant (Ki) in [1] was 553 nM; in [2] it was 110 nM; in test [3] it was 125 nM; in [4], 943 nM.

Consider `C[Si](C)(C)CC#Cc1ccc(CNC(=O)C(=O)c2c[nH]c3ccccc23)cc1`, for which the inhibition in the test listed under Bos taurus is 3%.

Turning to `O=C(NCc1ccc(Br)cc1)C(=O)c1c[nH]c2ccccc12`, the Ki in [1] was determined as 81 nM; in test [2] it was 93 nM; in test [3] it was 17 nM; in test [4], 1440 nM.

Consider `CCc1ccc(CNC(=O)C(=O)c2c[nH]c3ccc([N+](=O)[O-])cc23)cc1`, for which the inhibition in the test filed under Bos taurus amounted to 42%.

Turning to `C#Cc1ccc(CNC(=O)C(=O)c2c[nH]c3ccc([N+](=O)[O-])cc23)cc1`, the inhibition in the test listed under Bos taurus was found to be 28%.

The molecule `C[Si](C)(C)C#Cc1ccc(CNC(=O)C(=O)c2c[nH]c3ccc([N+](=O)[O-])cc23)cc1` gave an inhibition in the test filed under Bos taurus of 21%.

`CCCCCNC(=O)C(=O)c1c[nH]c2ccc([N+](=O)[O-])cc12`: affinity in test [2] was put at a Ki of 4100 nM.

Take `CC(C)CNC(=O)C(=O)c1c[nH]c2ccccc12`: in the test listed under Bos taurus, the inhibition is 43%.

Take `CN1C(=O)CN=C(c2ccccc2)c2cc(Cl)ccc21` [DIAZEPAM]: in [2], the inhibition constant Ki came to 10 nM. Further, the Activity in test [5] was found to be 72%.

In test [2], `O=C1CN=C(c2ccccc2Cl)c2cc([N+](=O)[O-])ccc2N1` [CLONAZEPAM] returned an inhibition constant (Ki) of 0.85 nM.

With `CC(C)(C)NC(=O)C(=O)c1c[nH]c2ccccc12`, the inhibition in the test filed under Bos taurus amounted to 7%.

`CCC(C)NC(=O)C(=O)c1c[nH]c2ccccc12` (stereo unspecified) came in with an inhibition in the test filed under Bos taurus of 34%.

Molecule `CC(C)CNC(=O)C(=O)c1c[nH]c2ccc([N+](=O)[O-])cc12` yielded an inhibition in the test filed under Bos taurus of 5%.

As to `Cc1ccc(CNC(=O)C(=O)c2c[nH]c3ccc([N+](=O)[O-])cc23)cc1`, the inhibition in test [6] and in [7] was 0% each time. Besides, the inhibition constant Ki in [2] amounted to 88 nM; in [3], 31.3 nM. The Activity in test [5] stood at 78%. Also, in the test on Mus musculus, the result was Active.

In the case of `CCC(C)NC(=O)C(=O)c1c[nH]c2ccc([N+](=O)[O-])cc12` (stereo unspecified), in test [2], the inhibitory constant (Ki) is 412 nM.

As to `CCc1ccc(CNC(=O)C(=O)c2c[nH]c3ccccc23)cc1`, the values for the inhibition constant (Ki) in test [1], in [2] and in test [3] were 1600 nM, 2160 nM and 559 nM, respectively. Further, the inhibition in test [7] was 40%.

For the molecule `CC(C)NC(=O)C(=O)c1c[nH]c2ccccc12`, the inhibition constant Ki in test [2] amounted to 2690 nM.

On to `O=C(NCc1ccc(Br)cc1)C(=O)c1c[nH]c2ccc([N+](=O)[O-])cc12`, for which the inhibition in the test listed under Bos taurus stood at 31%.

As to `CCCCNC(=O)C(=O)c1c[nH]c2ccccc12`, the results for the inhibition in test [6] and in test [7] were 7% and 28%, respectively. In addition, the inhibition constant (Ki) worked out at 3720 nM in test [2] and 1170 nM in test [3].

Take `CCCCCCNC(=O)C(=O)c1c[nH]c2ccc([N+](=O)[O-])cc12`: the inhibition in the test listed under Bos taurus turned out to be 53%.

`CCCCCCNC(=O)C(=O)c1c[nH]c2ccccc12` yielded a Ki in test [2] of 1650 nM.

On to `CC#Cc1ccc(CNC(=O)C(=O)c2c[nH]c3ccccc23)cc1`, for which the inhibition was found to be 16% in [6] and 13% in test [7]. Besides, the figures for the Ki in [2] and in test [3] were 3280 nM and 881 nM, respectively.

With `CC#Cc1ccc(CNC(=O)C(=O)c2c[nH]c3ccc([N+](=O)[O-])cc23)cc1`, the inhibition in the test filed under Bos taurus worked out at 0%.

For the molecule `Cc1ccc(-c2nc3ccc(C)cn3c2CC(=O)N(C)C)cc1`, in the test with Mus musculus, the result was Active.

Take `C#Cc1ccc(CNC(=O)C(=O)c2c[nH]c3ccccc23)cc1`: the inhibition constant (Ki) in test [1] was determined as 414 nM; in test [2] it was 164 nM; in test [3], 250 nM; in test [4], 1150 nM.

The molecule `CCCCCNC(=O)C(=O)c1c[nH]c2ccccc12` returned a Ki in [2] of 1480 nM.

As to `O=C(NCc1ccccc1)C(=O)c1c[nH]c2ccc([N+](=O)[O-])cc12`, the inhibition in [6] stood at 32%; in [7], 44%. For the same molecule, the Ki in [2] was found to be 117 nM; in test [3] it was 65 nM.

Consider `CC(C)(C)NC(=O)C(=O)c1c[nH]c2ccc([N+](=O)[O-])cc12`, for which, in [2], the Ki was 2800 nM.

`C[Si](C)(C)C#Cc1ccc(CNC(=O)C(=O)c2c[nH]c3ccccc23)cc1` showed an inhibition in the test filed under Bos taurus of 29%.

Consider `Cc1ccc(CNC(=O)C(=O)c2c[nH]c3ccccc23)cc1`, for which the Ki in test [2] was found to be 606 nM.

On to `CC(C)NC(=O)C(=O)c1c[nH]c2ccc([N+](=O)[O-])cc12`, for which the Ki turned out to be 175 nM in [1], 57.8 nM in test [2], 15 nM in test [3] and 498 nM in test [4].

For `C[Si](C)(C)CC#Cc1ccc(CNC(=O)C(=O)c2c[nH]c3ccc([N+](=O)[O-])cc23)cc1`, in the test listed under Bos taurus, the inhibition came to 0%.

With `O=C(NCc1ccccc1)C(=O)c1c[nH]c2ccccc12`, the figures for the inhibition in test [6] and in test [7] were 39% and 46%, respectively. Besides, the values for the inhibition constant (Ki) in [2] and in test [3] were 120 nM and 346 nM, respectively.
